The EternaBench riboswitch data

Test system: MS2 coat protein
Assay: apparent Kd, MS2 coat protein; higher = weaker binding; RNA-MaP array; FMN 200 µM where present
Method in brief: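 Apparent Kd: the median of filtered binding-curve fits from single clusters. Designs were transcribed on Illumina sequencing-chip clusters by stalled E. coli RNA polymerase and titrated with SNAP-549-labelled MS2 coat protein from 0.7 or 1.5 nM, doubling to 3 µM, in 100 mM Tris-HCl pH 7.5, 80 mM KCl, 4 mM MgCl2, BSA, DTT, yeast tRNA and Tween-20. Each series ran without and then with constant ligand, and green signal was normalised to red-channel RNA signal and control-cluster median Fmax.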

[1] = designed as: ON switch for flavin mononucleotide, no ligand
[2] = ligand present: flavin mononucleotide, designed as: ON switch for flavin mononucleotide
[3] = designed as: OFF switch for flavin mononucleotide, no ligand
[4] = ligand present: flavin mononucleotide, designed as: OFF switch for flavin mononucleotide

Sequence: GGAGACCUCACAGGAUAUGCUGGACUUUGUCCAGCAGAAGGGUGGACAUGAGGAUCACCCAUGUGGUCUUCCAAAAUAUUUAAU
- apparent Kd [1]: 728 nM
- apparent Kd [2]: 139 nM

Sequence: GGAGCAACAUGAGGAUCACCCAUGUAGGAUAUCGCUAUUGUAAUCAUGAAACAUGAUUACAAUAGCGAGAAGGACAUAUGCUUU
- apparent Kd [3]: 9.32 nM
- apparent Kd [4]: 11.9 nM

Sequence: GGAGCACAUCAAUACAUGAGGAUCACCCAUGUCGAAUGAUAUGAGGAUAUGCAUCGGAAAACGAUGUAGAAGGCAUAGUGCUCC
- apparent Kd [1]: 15.6 nM
- apparent Kd [2]: 6.27 nM

Sequence: GGAGCACGCACAGGAUAUCCGGCGGCGCUCGUCGGAGAAGGGUGACAUGAGGAUCACCCAUGUACGUGCAACUCAGUUUGAGUG
- apparent Kd [1]: 95.6 nM
- apparent Kd [2]: 40.4 nM

Sequence: GGAGCCCAGUCAGGAUAUGUAACGCUUAGGCUGUUACAUGAGGAUCACCCAUGUUUCACCGUGAAACAGAAGGGACAUUUGGCU
- apparent Kd [1]: 382 nM
- apparent Kd [2]: 122 nM

Sequence: GGAGCGGAAGGAUAUGCUGCGGGAUUGAAUGGAAAGAAAAUACAUGAGGAUCACCCAUGUAGAAGGUCCGUGAA
- apparent Kd [3]: 18.2 nM
- apparent Kd [4]: 54.2 nM

Sequence: GGAUAGGACAGAGGAUAUACGUGCUAGAGAUACUAACAAAAUUUCCUCACAUGAGGAUCACCCAUGUAGAAGGCUGUCCUAUCG
- apparent Kd [3]: 193 nM
- apparent Kd [4]: 187 nM

Sequence: GGAUAGGACAGAGGAUAUACGUGCUAGAGAUACUAGCAAAAUUACCUCACAUGAGGAUCACCCAUGUAGAAGGCUGUCCUAUCG
- apparent Kd [3]: 5.29 nM
- apparent Kd [4]: 60.6 nM

Sequence: GGAUAGGACAGAGGAUAUACGUGCUAGAGAUACUAGCAAAAUUUCCUCACAUGAGGAUCACCCAUGUAGAAGGCUGACCUAUCG
- apparent Kd [3]: 14.9 nM
- apparent Kd [4]: 412 nM

Sequence: GGAUAGGACAGAGGAUAUACGUGCUAGAGAUACUAGCAUAAUUUCCUCACAUGAGGAUCACCCAUGUAGAAGGCUGUCCUAUCG
- apparent Kd [3]: 6.78 nM
- apparent Kd [4]: 46.7 nM

Sequence: GGAUAGGACAGAGGAUAUACGUGCUAGAGAUACUAGUAAAAUUUCCUCACAUGAGGAUCACCCAUGUAGAAGGCUGUCCUAUCG
- apparent Kd [3]: 36.1 nM
- apparent Kd [4]: 684 nM

Sequence: GGAUAGGACAGAGGAUAUACGUGCUAGAGAUACUGGCAAAAUUUCCUCACAUGAGGAUCACCCAUGUAGAAGGCUGUCCUAUCG
- apparent Kd [3]: 16.6 nM
- apparent Kd [4]: 374 nM

Sequence: GGAUAGGACAGAGGAUAUACGUGCUAGAGAUACUUGCAAAAUUUCCUCACAUGAGGAUCACCCAUGUAGAAGGCUGUCCUAUCG
- apparent Kd [3]: 56 nM
- apparent Kd [4]: 489 nM

Sequence: GGAUAGGACAGAGGAUAUACGUGCUAGAGAUAUUAGCAAAAUUUCCUCACAUGAGGAUCACCCAUGUAGAAGGCUGUCCUAUCG
- apparent Kd [3]: 19.4 nM
- apparent Kd [4]: 328 nM

Sequence: GGAUAGGACAGAGGAUAUACGUGCUAGAUAUACUAGCAAAAUUUCCUCACAUGAGGAUCACCCAUGUAGAAGGCUGUCCUAUCG
- apparent Kd [3]: 15.6 nM
- apparent Kd [4]: 399 nM

Sequence: GGAUAGGAGAGAGGAUAUACGUGCUAGAGAUACUAGCAAAAUUUCCUCACAUGAGGAUCACCCAUGUAGAAGGCUGUCCUAUCG
- apparent Kd [3]: 11.1 nM
- apparent Kd [4]: 210 nM

Sequence: GGAUCAUAUGUCAGGAUAUGCAGGUCCUUGGAUCUGCAGAAGGGACAUGAGGAUCACCCAUGUCAUGAAGAUCC
- apparent Kd [3]: 35.6 nM
- apparent Kd [4]: 202 nM

Sequence: GGAUCGAAUGUGAGGAUAUACCACUGGAUACAGUGGUAGAAGGCACAUGAGGAUCACCCAUGUCCUUACGAUCC
- apparent Kd [3]: 96.5 nM
- apparent Kd [4]: 319 nM

Sequence: GGAUCGAAUGUGAGGAUAUGCUGGUCCUUGGAUCAGCAGAAGGCACAUGAGGAUCACCCAUGUUUCCACGGUCC
- apparent Kd [3]: 127 nM
- apparent Kd [4]: 869 nM

Sequence: GGAUCUUGGGUCAGGAUAUGCUGAUAGUUAUGUCAGCAGAAGGGACAUGAGGAUCACCCAUGUGCUCGGUUUUG
- apparent Kd [3]: 11.1 nM
- apparent Kd [4]: 19.7 nM

Sequence: GGAUGAGAAACUCAUCCAAAUCGAACAUGAGGAUCACCCAUGUAGGAUAUGCUACUCAAAGAGUAGCAGAAGGACAUGUGCUUU
- apparent Kd [3]: 35 nM
- apparent Kd [4]: 232 nM

Sequence: GGAUGAGAAACUCAUCCAAUUCGAACAUGAGGAUCACCCAUGUAGGAUAUGCUACUCAAAGAGUAGCAGAAGGACAUGUGCCUU
- apparent Kd [3]: 25 nM
- apparent Kd [4]: 189 nM

Sequence: GGAUGAGCAAUAGGAUAUGCUGGUAUUGAAUGGGUAGAAGGAUUUCUAGUGGUAAAGACAUGAGGAUCACCCAUGUAGCGGCCC
- apparent Kd [1]: 328 nM
- apparent Kd [2]: 265 nM
